Measured values pooled from the literature.
Compare with care: the assays were run in different laboratories.
Target: NUAK family SNF1-like kinase 1 (NUAK1, Homo sapiens, UniProt O60285)
Read-out: enzyme activity
Mode: inhibitor
Sequence (O60285 1-661, as in one of the studies): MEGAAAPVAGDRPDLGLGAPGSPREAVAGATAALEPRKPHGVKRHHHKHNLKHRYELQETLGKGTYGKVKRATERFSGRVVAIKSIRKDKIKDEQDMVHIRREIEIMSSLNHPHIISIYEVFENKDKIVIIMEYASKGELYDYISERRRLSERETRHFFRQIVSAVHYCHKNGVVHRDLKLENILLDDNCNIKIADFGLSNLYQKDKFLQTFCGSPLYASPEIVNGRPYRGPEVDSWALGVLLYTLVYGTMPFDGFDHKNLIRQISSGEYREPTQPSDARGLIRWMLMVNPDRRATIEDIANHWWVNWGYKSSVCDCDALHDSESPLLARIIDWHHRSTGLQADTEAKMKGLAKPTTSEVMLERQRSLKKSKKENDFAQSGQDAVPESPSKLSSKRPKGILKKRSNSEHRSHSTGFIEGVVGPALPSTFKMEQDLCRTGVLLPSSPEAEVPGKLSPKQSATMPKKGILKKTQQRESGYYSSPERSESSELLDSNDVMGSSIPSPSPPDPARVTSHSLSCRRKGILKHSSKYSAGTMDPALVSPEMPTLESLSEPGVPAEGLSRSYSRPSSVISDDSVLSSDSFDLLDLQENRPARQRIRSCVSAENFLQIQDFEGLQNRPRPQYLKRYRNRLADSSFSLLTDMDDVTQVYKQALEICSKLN

COc1cc(Cl)c(C(=O)N[C@@H](CN[C@H]2CC[C@@H](N)CC2)Cc2ccc(C#N)cc2)cc1-c1ccc(CN[C@H](C)c2ccc(C)cc2)o1 — remaining activity (1 µM): 92%
NS(=O)(=O)c1ccc(CNc2nc(Nc3cccc(NC(=O)N4CCCC4)c3)ncc2C2CC2)cc1 — remaining activity (radiometric; 1 µM): 89%
CC(C)(O)[C@H]1CC[C@H](Nc2ccc3ncc(-c4cccc(C(F)(F)F)c4)n3n2)CC1 — remaining activity (1 µM): 72%
O=C(Nc1cccc(Nc2ncc(Br)c(NCCc3cnc[nH]3)n2)c1)N1CCCC1 — remaining activity (radiometric; 1 µM): 1%
Oc1cccc(-c2nc(N3CCOCC3)c3oc4ncccc4c3n2)c1 — remaining activity (10 µM): 98%
NS(=O)(=O)c1ccc(CNc2nc(Nc3cccc(CN4CCOCC4)c3)ncc2C2CC2)cc1 — remaining activity (radiometric; 1 µM): 83%
Cc1sc(C(=O)NC2COC2)cc1-n1cc(NC(=O)Nc2c(F)cccc2Cl)cn1 — remaining activity (10 µM): 96.9%
COc1cc(Nc2cnc(C#N)c(O[C@H](C)CN(C)C)n2)ncc1-c1cnn(C)c1 — remaining activity (radiometric; 10 µM): 7%
Cc1cnc(NC2CCOCC2)nc1-n1cnc(C(=O)NC(CN)c2cc(F)cc(Cl)c2)c1 (stereo not drawn) — remaining activity (radiometric; 1 µM): 67%
CC(C)(C)c1nc2c(s1)c1nc(N)ncc1c1ccc(NS(=O)(=O)c3c(F)cccc3F)c(F)c12 — remaining activity (radiometric; 1 µM): 95%
Cn1c(=O)n(-c2ccc(C(C)(C)C#N)cc2)c2c3cc(-c4cnc5ccccc5c4)ccc3ncc21 — remaining activity (10 µM): 44%
Cc1ccc(C(=O)Nc2ccc(CN3CCN(C)CC3)c(C(F)(F)F)c2)cc1C#Cc1cnc2cccnn12 — remaining activity (23.5 nM): 85%
CC(C)(C)c1nc(-c2cccc(NS(=O)(=O)c3c(F)cccc3F)c2F)c(-c2ccnc(N)n2)s1 — remaining activity (radiometric; 1 µM): 101%
Cc1nn(CC(F)(F)F)cc1Nc1nccc(NCCCNC(=O)C2CCC2)n1 — remaining activity (radiometric; 1 µM): 86%
O=C(Nc1cnn(-c2csc(C(=O)NC3COC3)c2)c1)Nc1ccccc1Cl — remaining activity (5 µM): 97.9%
